In PubChem BioAssay AID588744 (Vanderbilt Specialized Chemistry Center, 2011):
Each block holds one compound with its values, some of them ahead of it. The source made the active and inactive calls.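 The calls were made as follows: active = compounds whose response rose with dose, given a half-maximal potency and peak effect versus acetylcholine; inactive = the rest.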

Molecular target: Muscarinic acetylcholine receptor M1 (Homo sapiens) (UniProt P11229)
Test: potentiation of ACh at human M1 – CHO cells, calcium fluorescence, counter-screen for M4 PAM project, dose response (AID 588744)
Conditions: CHO hM1 calcium mobilization, Fluo-4 fluorescence
In short: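 assay system = Fluo-4-loaded CHO cells expressing human M1 muscarinic receptor | probe or stimulus = acetylcholine at EC20, then acetylcholine at EC80 | timing = 144 s compound preincubation, EC80 ACh 86 s after EC20, 37 °C | signal = Fluo-4 calcium fluorescence | controls = maximal acetylcholine response at 1 mM as normalization reference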

Muscarinic acetylcholine receptor M1 (Homo sapiens), sequence (P11229 whole entry, looked up): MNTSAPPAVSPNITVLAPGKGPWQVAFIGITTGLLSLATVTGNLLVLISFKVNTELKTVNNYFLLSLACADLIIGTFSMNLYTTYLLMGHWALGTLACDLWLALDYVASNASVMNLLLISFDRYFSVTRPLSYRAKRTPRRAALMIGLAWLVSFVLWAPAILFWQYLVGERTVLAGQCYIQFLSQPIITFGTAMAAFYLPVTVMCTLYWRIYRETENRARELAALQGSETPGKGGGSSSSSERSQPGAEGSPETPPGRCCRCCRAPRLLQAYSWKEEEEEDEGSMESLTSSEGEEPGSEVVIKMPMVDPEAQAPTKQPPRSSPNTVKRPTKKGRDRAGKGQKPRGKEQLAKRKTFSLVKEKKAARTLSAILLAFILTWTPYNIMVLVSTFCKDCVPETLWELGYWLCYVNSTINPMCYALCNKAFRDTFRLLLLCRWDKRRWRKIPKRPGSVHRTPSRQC

% ACh max response (at 45.3 µM (top of the series)): inactive
Compound: Cc1nc2sc(C(=O)NCc3ccncc3)c(N)c2c(C)c1Cl

% ACh max response (at 30 µM (top of the series)): inactive
Compound: Cc1nc2sc(C(=O)NCc3nccs3)c(N)c2c(C)c1Cl

% ACh max response (at 45.3 µM (top of the series)): inactive
Compound: Cc1nc2sc(C(=O)NCc3cccnc3)c(N)c2c(C)c1Cl

% ACh max response (at 30 µM (top of the series)): inactive
Compound: Cc1nc2sc(C(=O)NCc3ccncn3)c(N)c2c(C)c1Cl

The remaining lines, values behind:

Compound: Cc1nc2sc(C(=O)NCc3ccccc3)c(N)c2c(C)c1Cl
% ACh max response (at 37.4 µM (top of the series)): inactive

Compound: Cc1nc2sc(C(=O)NCc3cccc(F)c3F)c(N)c2c(C)c1Cl
% ACh max response (at 30 µM (top of the series)): inactive

Compound: Cc1nc2sc(C(=O)NCCc3ccncc3)c(N)c2c(C)c1Cl
% ACh max response (at 30 µM (top of the series)): inactive

Compound: Cc1nc2sc(C(=O)NCc3ccc4c(c3)OCO4)c(N)c2c(C)c1Cl
% ACh max response (at 36.8 µM (top of the series)): inactive

Compound: Cc1nc2sc(C(=O)NC3CC3)c(N)c2c(C)c1Cl
EC50: 969 nM
